Test results as given in ChEMBL document CHEMBL1287652, “QSAR modeling, synthesis and bioassay of diverse leukemia RPMI-8226 cell line active agents” (2010).

Key:
Type in all cases: functional
[1] = tested on: CCRF-CEM; assay: Antitumor activity against human CCRF-CEM cells at 10 uM after 48 hrs by sulforhodamine B assay relative to control; settings: values are per cent of control
Outline: (§1)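 Single-dose screen in a 55-line panel. Cells in RPMI-1640 with 5% FBS and 2 mM glutamine were preincubated for 24 h, then exposed to compound (DMSO stock diluted in medium) for 48 h at 37 °C with 5% CO2. Cells were fixed with cold TCA, stained with 0.4% SRB in 1% acetic acid, and dye was solubilized in 10 mM Tris base and read at 515 nm. Growth is given as percent of untreated control.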

[2] = tested on: HL-60(TB); assay: Antitumor activity against human HL-60(TB) cells at 10 uM after 48 hrs by sulforhodamine B assay relative to control; settings: HL-60, 48 h
Outline: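 Single-dose NCI screen. Cells were in RPMI-1640 with 5% FBS and 2 mM L-glutamine, plated by doubling time and held 24 h at 37 °C in 5% CO2 before dosing. Exposure was 48 h. Suspension cells were fixed in situ with TCA (final 16%), SRB-stained, and read at 515 nm. Percentage growth was expressed relative to untreated control cells.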

[3] = tested on: MOLT-4; assay: Antitumor activity against human MOLT4 cells at 10 uM after 48 hrs by sulforhodamine B assay relative to control; settings: MOLT-4, 48 h, values are per cent of control
Outline: (§2)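 NCI panel lines were grown in RPMI-1640 with 5% FBS and 2 mM L-glutamine and seeded at 5000–40,000 cells/well according to doubling time. After 24 h at 37 °C, 5% CO2, one dose from a DMSO stock was added for 48 h. Cells were TCA-fixed (10% final adherent, 16% suspension), SRB-stained and read at 515 nm. Percent growth is relative to untreated control.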

[4] = tested on: SR; assay: Antitumor activity against human SR cells at 10 uM after 48 hrs by sulforhodamine B assay relative to control; settings: values are per cent of control
Outline: (§3)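 NCI panel line grown in RPMI-1640 with 5% FBS and 2 mM L-glutamine, plated at 5000–40,000 cells/well, 24 h preincubation. Single final 10 µM from DMSO stock, 48 h at 37 °C, 5% CO2. TCA fixation (10% adherent, 16% suspension), SRB stain, absorbance 515 nm. Percent growth relative to untreated control.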

[5] = tested on: HOP-62; assay: Antitumor activity against human HOP62 cells at 10 uM after 48 hrs by sulforhodamine B assay relative to control; settings: HOP-62, 48 h, values are per cent of control; outline: as §1
[6] = tested on: NCI-H23; assay: Antitumor activity against human NCI-H23 cells at 10 uM after 48 hrs by sulforhodamine B assay relative to control; settings: NCI-H23, 48 h, values are per cent of control; outline: as §2
[7] = tested on: NCI-H460; assay: Antitumor activity against human NCI-H460 cells at 10 uM after 48 hrs by sulforhodamine B assay relative to control; settings: NCI-H460, 48 h, values are per cent of control; outline: as §2
[8] = tested on: NCI-H522; assay: Antitumor activity against human NCI-H522 cells at 10 uM after 48 hrs by sulforhodamine B assay relative to control; settings: NCI-H522, 48 h, values are per cent of control; outline: as §2
[9] = tested on: HCT-116; assay: Antitumor activity against human HCT116 cells at 10 uM after 48 hrs by sulforhodamine B assay relative to control; settings: HCT-116, 48 h, values are per cent of control; outline: as §1
[10] = tested on: HCT-15; assay: Antitumor activity against human HCT15 cells at 10 uM after 48 hrs by sulforhodamine B assay relative to control; settings: HCT-15, 48 h, values are per cent of control; outline: as §1
[11] = tested on: KM12; assay: Antitumor activity against human KM12 cells at 10 uM after 48 hrs by sulforhodamine B assay relative to control; settings: KM12, 48 h, values are per cent of control; outline: as §1
[12] = tested on: SNB-75; assay: Antitumor activity against human SNB75 cells at 10 uM after 48 hrs by sulforhodamine B assay relative to control; settings: SNB-75, 48 h, values are per cent of control; outline: as §2
[13] = tested on: M14; assay: Antitumor activity against human M14 cells at 10 uM after 48 hrs by sulforhodamine B assay relative to control; settings: M14, 48 h, values are per cent of control; outline: as §1
[14] = tested on: SK-MEL-2; assay: Antitumor activity against human SK-MEL-2 cells at 10 uM after 48 hrs by sulforhodamine B assay relative to control; settings: SK-MEL-2, 48 h, values are per cent of control; outline: as §2
[15] = tested on: OVCAR-3; assay: Antitumor activity against human OVCAR-3 cells at 10 uM after 48 hrs by sulforhodamine B assay relative to control; settings: OVCAR-3, 48 h, values are per cent of control; outline: as §2
[16] = tested on: OVCAR-8; assay: Antitumor activity against human OVCAR8 cells at 10 uM after 48 hrs by sulforhodamine B assay relative to control; settings: OVCAR-8, 48 h, values are per cent of control; outline: as §2
[17] = tested on: NCI/ADR-RES; assay: Antitumor activity against human NCI/ADR-RES cells at 10 uM after 48 hrs by sulforhodamine B assay relative to control; settings: values are per cent of control; outline: as §2
[18] = tested on: 786-0; assay: Antitumor activity against human 786-0 cells at 10 uM after 48 hrs by sulforhodamine B assay relative to control; settings: 786-0, 48 h, values are per cent of control; outline: as §1
[19] = tested on: ACHN; assay: Antitumor activity against human ACHN cells at 10 uM after 48 hrs by sulforhodamine B assay relative to control; settings: values are per cent of control; outline: as §1
[20] = tested on: SN12C; assay: Antitumor activity against human SN12C cells at 10 uM after 48 hrs by sulforhodamine B assay relative to control; settings: values are per cent of control; outline: as §2
[21] = tested on: TK-10; assay: Antitumor activity against human TK10 cells at 10 uM after 48 hrs by sulforhodamine B assay relative to control; settings: TK-10, 48 h, values are per cent of control; outline: as §3
[22] = tested on: MCF7; assay: Antitumor activity against human MCF7 cells at 10 uM after 48 hrs by sulforhodamine B assay relative to control; settings: MCF7, 48 h, values are per cent of control; outline: as §1
[23] = tested on: MDA-MB-468; assay: Antitumor activity against human MDA-MB-468 cells at 10 uM after 48 hrs by sulforhodamine B assay relative to control; settings: MDA-MB-468, 48 h, values are per cent of control; outline: as §2
[24] = tested on: SF-295; assay: Antitumor activity against human SF295 cells after 48 hrs by sulforhodamine B assay; settings: SF-295, 48 h
Outline: (§4)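 Cells were cultured in RPMI-1640 (5% FBS, 2 mM L-glutamine), pre-incubated for 24 h with time-zero plates TCA-fixed, then exposed for 48 h to five serial dilutions. The SRB read-out at 515 nm used time-zero, control and test absorbances. GI50 solves [(Ti−Tz)/(C−Tz)]×100 = 50 (net protein increase). TGI is the concentration giving 100% growth inhibition.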

[25] = tested on: OVCAR-8; assay: Antitumor activity against human OVCAR8 cells after 48 hrs by sulforhodamine B assay; settings: OVCAR-8, 48 h; outline: as §4
[26] = tested on: SN12C; assay: Antitumor activity against human SN12C cells after 48 hrs by sulforhodamine B assay; outline: as §4
[27] = tested on: HOP-92; assay: Antitumor activity against human HOP92 cells at 10 uM after 48 hrs by sulforhodamine B assay relative to control; settings: HOP-92, 48 h, values are per cent of control; outline: as §1

Row | SMILES | inhibition at 10 µM [2] [%] | growth, % of control at 10 µM [3] [%] | growth, % of control at 10 µM [4] [%] | growth, % of control at 10 µM [5] [%] | growth, % of control at 10 µM [6] [%] | growth, % of control at 10 µM [7] [%] | growth, % of control at 10 µM [8] [%] | growth, % of control at 10 µM [9] [%] | growth, % of control at 10 µM [10] [%] | growth, % of control at 10 µM [11] [%] | growth, % of control at 10 µM [12] [%] | growth, % of control at 10 µM [13] [%] | growth, % of control at 10 µM [14] [%] | growth, % of control at 10 µM [15] [%] | growth, % of control at 10 µM [16] [%] | growth, % of control at 10 µM [17] [%] | growth, % of control at 10 µM [18] [%] | growth, % of control at 10 µM [19] [%] | growth, % of control at 10 µM [20] [%] | growth, % of control at 10 µM [21] [%] | further results
1 | COc1ccc(NC(=O)Nc2ccccc2OCCCOc2ccccc2NC(=O)Nc2ccc(OC)cc2)cc1 | 18.8 | -5.8 | -39.7 | 38.5 | 2.8 | 17.7 | 63.7 | -36.8 | 65.5 | 23.8 | -34.8 | 61.4 | 65.8 | -11.4 | -65.3 | 59.8 | -31.5 | 46.3 | -21.3 | 22 | growth, % of control at 10 µM [1]: -7.12%; growth, % of control at 10 µM [22]: 28.2%; growth, % of control at 10 µM [23]: 22.6%; GI50 [24]: 29.9 µM; TGI [24]: > 100 µM; GI50 [25]: 8.9 µM; TGI [25]: > 100 µM; GI50 [26]: > 100 µM; TGI [26]: > 100 µM
2 | O=C(Nc1ccc(Cl)cc1)Nc1ccc(OCCCOc2ccc(NC(=O)Nc3ccc(Cl)cc3)cc2)cc1 | 105 | 118 | 88.7 | 96.2 | 96.5 | 103 | 91.6 | 94.8 | 117 | 110 | 92.2 | 96.7 | 118 | 112 | 64.1 | 99.8 | 93.7 | 106 | 105 | 129 | growth, % of control at 10 µM [1]: 157%; growth, % of control at 10 µM [27]: 181%; growth, % of control at 10 µM [22]: 103%; growth, % of control at 10 µM [23]: 114%
3 | COc1ccc(NC(=O)Nc2ccc(OCCCOc3ccc(NC(=O)Nc4ccc(OC)cc4)cc3)cc2)cc1 | 90.4 | 95.5 | 90.4 | 95.7 | 94.5 | 96.8 | 98.3 | 83.3 | 118 | 117 | 101 | 95.5 | 108 | 116 | 70.1 | 94.4 | 86.9 | > 100 | 87.3 | 123 | growth, % of control at 10 µM [27]: 81.5%; growth, % of control at 10 µM [22]: 55%; growth, % of control at 10 µM [23]: 91.1%
